We go through seven compounds from ChEMBL document CHEMBL2331476, “A novel semisynthetic flavonoid 7-O-galloyltaxifolin upregulates heme oxygenase-1 in RAW264.7 cells via MAPK/Nrf2 pathway” (J Med Chem, 2013).

Calls of active or inactive are those of the source. The calls are words filed in the database; no cut-off is given here.

In data set [1] the test system is RAW264.7. In words: Drug uptake in mouse RAW264.7 cells measured per 10^6 cells at 50 uM after 3 hrs. In kind it is ADME, cell-based. The conditions noted are these: raw264.7, 3 h. The essentials:
(§1)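 Cells given 50 μM for up to 6 h, then scraped, washed twice in PBS and sonicated in methanol with 5% acetic acid. Supernatant analysed by UPLC on a phenyl column (water/1% acetic acid/methanol to methanol gradient, 35 °C) with negative ESI-QqTOF MS. Contents expressed as nmol per 10⁶ cells.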

Data set [2] deals with T1, Nuclear factor erythroid 2-related factor 2 (Mus musculus) (UniProt Q60795).
T1 sequence (whole entry): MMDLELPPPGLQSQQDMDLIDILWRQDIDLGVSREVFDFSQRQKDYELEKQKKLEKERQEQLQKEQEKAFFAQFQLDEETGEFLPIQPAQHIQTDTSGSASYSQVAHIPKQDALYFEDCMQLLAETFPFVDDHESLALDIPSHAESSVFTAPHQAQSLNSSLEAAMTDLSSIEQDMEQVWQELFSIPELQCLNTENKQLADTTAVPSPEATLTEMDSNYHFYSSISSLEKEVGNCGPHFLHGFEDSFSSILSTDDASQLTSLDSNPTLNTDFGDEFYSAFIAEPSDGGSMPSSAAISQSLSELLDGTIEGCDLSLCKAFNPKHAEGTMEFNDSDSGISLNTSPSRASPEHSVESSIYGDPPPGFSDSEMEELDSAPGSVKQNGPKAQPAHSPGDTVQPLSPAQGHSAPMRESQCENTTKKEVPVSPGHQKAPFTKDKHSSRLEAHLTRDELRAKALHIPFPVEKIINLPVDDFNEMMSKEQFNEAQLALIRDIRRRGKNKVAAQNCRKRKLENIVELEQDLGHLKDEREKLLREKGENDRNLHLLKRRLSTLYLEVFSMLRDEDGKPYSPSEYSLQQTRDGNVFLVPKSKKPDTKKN
In words: Activation of Nrf2 in mouse RAW264.7 cells assessed as upregulation of Hmox1 gene expression at 50 uM after 6 hrs by real-time PCR analysis relative to GAPDH mRNA expression. In kind it is cell-based. The essentials:
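Serum-starved RAW264.7 cells were exposed for 6 h in serum-free medium against a 0.1% DMSO control. Total RNA (2 μg) was reverse-transcribed, then TaqMan qPCR run for Hmox1 and Gapdh over 40 cycles. Crossing points were taken by second-derivative maximum, and fold change calculated by the 2^−ΔΔCT method normalized to Gapdh. Mean ± SD of three experiments.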

For data set [3], the target named is T1, Nuclear factor erythroid 2-related factor 2 (Mus musculus). In words: Activation of Nrf2 in mouse RAW264.7 cells assessed as upregulation of HO1 protein expression at 50 uM after 6 hrs by Western blotting analysis. In kind it is cell-based. In a few lines: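 HO-1 protein in whole-cell lysates (20 μg/lane) of serum-starved RAW264.7 cells after 6 h at 10-50 μM or 50 μM for 1-6 h in serum-free medium, 0.1% DMSO control. Chemiluminescent Western blot; HO-1 densitometry normalized to actin, mean of three experiments.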

Data set [4] concerns RAW264.7. As to the kind of experiment: Cytotoxicity against mouse RAW264.7 cells assessed as decreased cell viability at 50 uM after 6 hrs by MTT assay. In kind it is cell-based. The conditions noted are these: raw264.7, 6 h. The essentials: (§2)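 Serum-starved RAW264.7 cells exposed 6 h at 10 or 50 μM; 0.1% DMSO control (100% viability), 1.5% Triton X-100 positive control. Cells washed and incubated 2 h at 37 °C with 0.5 mg/mL MTT in serum-free medium. Formazan dissolved in DMSO, A540 read, viability relative to DMSO-treated cells.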
(In general: Tetrazolium assays rely on reduction of a dye to a coloured formazan, in cell work by metabolically active cells.)

The target in data set [5] is T1, Nuclear factor erythroid 2-related factor 2 (Mus musculus). As to the kind of experiment: Activation of Nrf2 in mouse RAW264.7 cells assessed as nuclear accumulation at 50 uM after 3 hrs by Western blotting analysis. In kind it is cell-based. In a few lines: (§3)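 RAW264.7 cells (passage 5−25) seeded at 1 × 10⁵ cells/cm², switched to serum-free medium after 8 h, left overnight, then treated 3 h in serum-free medium; 0.1% DMSO vehicle control. Cells were swollen in hypotonic HEPES/NP-40 buffer for the cytosolic fraction and nuclei extracted in high-salt buffer. Blots loaded 30 μg/lane, Nrf2 densitometry normalized to actin, mean of three experiments.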
(A western blot detects proteins with antibodies after separation by electrophoresis.)

The subject of data set [6] is RAW264.7. In words: Cytotoxicity against mouse RAW264.7 cells assessed as decreased cell viability at 10 uM after 6 hrs by MTT assay. In kind it is cell-based. The conditions noted are these: raw264.7, 6 h. The essentials:
as §2

Data set [7] concerns the target T1, Nuclear factor erythroid 2-related factor 2 (Mus musculus). In words: Activation of Nrf2 in mouse RAW264.7 cells assessed as cytosolic accumulation at 50 uM after 3 hrs by Western blotting analysis. In kind it is cell-based. The essentials: as §3
Data set [8] shares this target. As to the kind of experiment: Activation of Nrf2 in mouse RAW264.7 cells assessed as upregulation of Hmox1 gene expression at 10 to 50 uM after 6 hrs by real-time PCR analysis relative to GAPDH mRNA expression. In kind it is cell-based. The essentials: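 RAW264.7 cells treated 6 h in serum-free medium, 0.1% DMSO control. Total RNA (2 μg) reverse transcribed; TaqMan qPCR for Hmox1 and Gapdh, 40 cycles. Relative expression by 2^−ΔΔCT, normalized to Gapdh; mean ± SD of three experiments.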
For orientation: Real-time PCR tracks product formation cycle by cycle.

Data set [9] has as its system RAW264.7. In words: Drug uptake in mouse RAW264.7 cells measured per 10^6 cells at 50 uM after 6 hrs. In kind it is ADME, cell-based. The conditions noted are these: raw264.7, 6 h. In a few lines: as §1
In data set [10] the test system is RAW264.7. In words: Stability in mouse RAW264.7 cells assessed as gallic acid level at 50 uM after 6 hrs by HPLC/MS analysis. In kind it is ADME, cell-based. The conditions noted are these: raw264.7, 6 h.
Data set [11] deals with RAW264.7. As to the kind of experiment: Drug uptake in mouse RAW264.7 cells at 50 uM after 10 mins. In kind it is ADME, cell-based. The conditions noted are these: raw264.7, 10 min. In a few lines:
as §1

Data set [12] has as its target MAP kinase p38 (Homo sapiens) (UniProt O15264+Q15759+Q16539+P53778). As to the kind of experiment: Activation of p38MAPK in mouse RAW264.7 cells assessed as phosphorylation at Thr180/Tyr182 at 5 uM after 30 mins by Western blotting analysis. In kind it is cell-based. In a few lines:
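Serum-starved RAW264.7 cells were treated 30 min with 5 μM anisomycin in serum-free medium. Whole-cell lysate was made in Tris/NaCl/SDS/NP-40/Triton buffer with phosphatase and protease inhibitors, pH 7.4, and 35 μg/lane run on 10% SDS-PAGE. Blots were probed for p38 dually phosphorylated at Thr180/Tyr182 versus total p38, with chemiluminescent detection.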

With `O=C(Oc1cc(O)c2c(=O)c(O)c(-c3ccc(O)c(O)c3)oc2c1)c1cc(O)c(O)c(O)c1`, in the data set on RAW264.7 [1], the Drug uptake was determined as 8.08 nmol.

As to `O=c1c(O)c(-c2ccc(O)c(O)c2)oc2cc(O)cc(O)c12` [QUERCETIN], the fold change (FC) in data set [2] amounted to 4.3; in data set [3] it was 1.9. Moreover, the Activity entry in the data set on RAW264.7 [4] and with RAW264.7 [6] was “Non-toxic” in each case. Besides, the outcome in data set [5] and in data set [7] was Active.

Take `O=c1c(O[C@@H]2O[C@H](CO)[C@@H](O)[C@H](O)[C@H]2O)c(-c2ccc(O)c(O)c2)oc2cc(O)cc(O)c12` [ISOQUERCETIN]: in data set [3], the fold change (FC) came out at 1. The Activity result with RAW264.7 [4] and in the data set on RAW264.7 [6] was “Non-toxic” each time. For the same compound, in data set [8], the result was inactive.

In the case of `O=C(Oc1c(-c2ccc(O)c(O)c2)oc2cc(O)cc(O)c2c1=O)c1cc(O)c(O)c(O)c1`, the fold change (FC) in [3] worked out at 0.9. Further, the values for the Drug uptake with RAW264.7 [1], in the data set on RAW264.7 [9] and with RAW264.7 [11] were 1.75 nmol, 1.8 nmol and 85%, respectively. The Activity with RAW264.7 [4] is 79%. Moreover, in the data set on RAW264.7 [10], the Stability result was “Stable”. Besides, the result in data set [8] was inactive.

For `O=C1c2c(O)cc(O)cc2O[C@H](c2ccc(O)c(O)c2)[C@H]1O` [(+)-TAXIFOLIN], the fold change (FC) in data set [3] is 1. Also, the Activity result in the data set with RAW264.7 [4] and with RAW264.7 [6] was “Non-toxic” throughout. Besides, the outcome in data set [8] was inactive.

As for `O=C(O)c1cc(O)c(O)c(O)c1` [GALLIC ACID], the fold change (FC) in data set [2] and in data set [3] was 1.5 in each case. Also, in the data set on RAW264.7 [4], the Activity was determined as 76%.

As to `COc1ccc(C[C@H]2NC[C@H](O)[C@H]2OC(C)=O)cc1`, the result in [12] was Active.
